# In the library only some 3.3% were active in any assay of this set; here they are far more common.
# XiGFP reactiv = X-chromosome reactivation activator; XiGFP mouse fibroblasts, % GFP-positive cells imaging, 3 d; cells co-treated with 5-aza-dC sensitizer; scaled so ellipticine positive control = 100%; actives 0.055% (n = 360,000); activation, % at 7.58 µM;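 active = mean normalized replicate activation at least 10% and every replicate at or above 10%; inconclusive = only one of the two criteria met; inactive = mean below 10% and not all replicates reach 10%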;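 note: 0% = median of on-plate neutral control wells and 100% = ellipticine 6 µM median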
#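 System: 68-5-11 XiGFP fibroblast line; Timing: 3 days compound exposure; Compound dosing: one concentration, pinned; Benchmarks: positive control ellipticine, 6 µM final; Buffer or medium: DMEM containing 5-aza-dC.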
# PglD inh = inhibitors of Campylobacter jejuni PglD acetyltransferase; purified PglD enzyme, DTNB colorimetric CoA detection; inhibition, % at 12.5 µM; actives 0.098% (n = 360,000); in the data active = inhibition above about 16%, passing the limit was not always enough; inconclusive = no clear call, values can overlap the other calls
# Statin myotox sup = suppressors of simvastatin-induced myotoxicity in C2C12 myotubes; ATP luminescence, 48 h; scaled: DMSO 0, geranylgeraniol control 100; actives 0.78% (n = 330,000); rescue of ATP level, % at 7.49 µM;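 active = mean ATP rescue above about 67%, or every replicate alone reaching that limit, limit read from the data, passing the limit was not always enough; inconclusive = no clear call, values can overlap the other calls; inactive = mean under the limit and some replicate under it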;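 note: myotubes were challenged with 10 µM simvastatin during compound exposure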
# DENV2 CPE rescue = DENV2-induced cell death inhibition; CPE inhibition, % at 9.99 µM; DENV2-infected cells, cytopathic effect rescue, plate reader; actives 1.7% (n = 350,000); in the data active = CPE inhibition above about 20%, passing the limit was not always enough; inconclusive = no clear call, values can overlap the other calls; tested in BHK-21 cells;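 note: 0% = median of neutral control wells and 100% = median of positive control wells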
# FGF22 binding = binders of recombinant human FGF22 by thermal shift | SYPRO orange fluorescence; percent of sucrose octasulfate shift, DMSO zero | activity (Tm shift, normalised), % at 9.99 µM | actives 1.5% (n = 340,000) | AID 651658;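 active = mean Tm shift, scaled 0 neutral to 100 positive control, at about 1.3% or above, every replicate too, limit read from the data; inconclusive = no clear call, values can overlap the other calls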
# Target sequence (Q9HCT0 whole entry, looked up): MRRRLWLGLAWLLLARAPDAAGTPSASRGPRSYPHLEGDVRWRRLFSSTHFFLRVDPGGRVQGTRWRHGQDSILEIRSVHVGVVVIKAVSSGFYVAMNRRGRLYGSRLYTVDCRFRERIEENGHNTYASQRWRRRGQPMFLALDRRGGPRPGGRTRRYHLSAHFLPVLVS
# E-sel inducer = E-selectin induction on HUVECs; HUVEC E-selectin immunofluorescence imaging; normalized: neutral wells 0, TNF-alpha wells 100; AID 686992; P16581; activation, % at 7.58 µM; actives 0.37% (n = 260,000);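 active = mean E-selectin-positive cell signal at least 10% of the positive control, reached in at least 60% of replicates, without over 20% cell loss; inconclusive = no rule given, readout overlaps actives, possibly toxicity-flagged; inactive = the rest, including those meeting only one limit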
#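 assay system = HUVEC, human umbilical vein endothelial cells | input = 3,000 HUVEC seeded per well | medium = EGM-2 growth medium on 0.1% gelatin-coated wells | dosing = one compound dose added by pin transfer | signal = immunofluorescence imaging | read-out basis = % PE-positive cells | control set = TNF-alpha, DMSO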
# * marks the source's active call; other numbers are inactive results; ? = inconclusive; nt = not tested or not shown.
SMILES,XiGFP reactiv,PglD inh,Statin myotox sup,DENV2 CPE rescue,FGF22 binding,E-sel inducer
O=C(CC1CC1)Nc1ccc2c(c1)[C@H]1C[C@H](CC(=O)N3CCc4ccccc4C3)O[C@H](CO)[C@H]1O2,0,-2,0,0,0,0
CC(C)CC#Cc1ccc2c(c1)O[C@H](CN(C)C(=O)c1ccccc1F)[C@H](C)CN([C@H](C)CO)S2(=O)=O,-1,16,-52,-16,0,0
COc1ccccc1C(=O)NCCC(=O)N1CCN(C(=O)c2ccco2)CC1,0,-6,-1,?,0,-2
C[C@@H]1CN([C@@H](C)CO)C(=O)c2cc(NS(C)(=O)=O)ccc2O[C@@H](C)CCCCO[C@@H]1CN(C)C(=O)CCCN(C)C,nt,nt,16,nt,nt,nt
CCN1C(=O)CC(N2CCN(c3ccc(C(=O)c4ccccc4)cc3)CC2)C1=O (stereo not given),nt,-7,-5,nt,nt,nt
C[C@@H]1CN([C@H](C)CO)C(=O)c2cccc(NC(=O)C3CCOCC3)c2O[C@@H]1CN(C)Cc1ccc(C(F)(F)F)cc1,0,-1,24,39*,0,-13
C[C@@H](NC(=O)C[C@@H]1CC[C@H]2[C@@H](COC[C@H](O)CN2C(=O)Nc2cc(Cl)cc(Cl)c2)O1)c1ccccc1,0,1,-2,40*,0,0
COc1ccc(CN2C(=O)C(CC(=O)NCCCN(C)C)CC(C(=O)N(C(C)C)C(C)C)=C2C)cc1 (stereo not given),0,-7,2,9,0,-7
CCCn1c(SCC(=O)Nc2cccc(Cl)c2Cl)n[nH]c1=O,0,5,-2,nt,0,1
CC(C)C(C)NC(=O)COc1ccc([N+](=O)[O-])cc1Cl (stereo not given),0,6,nt,2,0,nt
C[C@H]1CN([C@@H](C)CO)C(=O)c2cc(C#Cc3ccncc3)cnc2O[C@@H]1CN(C)CC1CCOCC1,3,3,54,-7,0,0
C[C@@H]1CN([C@H](C)CO)S(=O)(=O)c2ccc(C#CC(C)(C)O)cc2O[C@@H]1CN(C)C(=O)C1CCCCC1,-1,2,-5,20*,0,1
Cc1cccc(-c2ccc([C@@H]3[C@H](CO)N4C(=O)CN(C(=O)c5ccccc5)C[C@@H]34)cc2)c1,1,nt,nt,-1,nt,0
COc1ccc(S(=O)(=O)Nc2ccc3c(c2)CC(=O)N([C@H](C)CO)C[C@H](C)[C@@H](CN(C)C(=O)NC2CCCCC2)O3)cc1,0,0,12,3,0,53*
C[C@H](CO)N1C[C@H](C)[C@@H](CN(C)CC2CCCCC2)Oc2c(NC(=O)Nc3ccc(F)cc3)cccc2C1=O,-1,nt,nt,nt,nt,1
COCCCNC(=O)CSc1nc2c(sc(=S)n2-c2cc(Cl)ccc2OC)c(=O)[nH]1,0,1,8,-2,3.0*,46*
COc1cccc(-c2ccc3c(c2)O[C@H](CN(C)Cc2cncnc2)[C@H](C)CN([C@@H](C)CO)S3(=O)=O)c1,-1,3,-12,28*,-1,0
O=C(c1ccccc1)c1sc(N2CCOCC2)nc1-c1ccccc1,0,6,-5,-9,44*,nt
Cc1ccc(S(=O)(=O)Nc2cccc3c2O[C@H](CN(C)C(=O)Nc2ccc(F)cc2)[C@H](C)CN([C@H](C)CO)C3=O)cc1,0,2,15,11,0,0
O=C(O)Cn1nc(-c2ccccc2)cc1-c1ccccc1,1,4,2,80*,0,nt
CCOC(=O)C(Cc1ccccc1)C(=O)Nc1nccs1 (stereo not given),nt,0,99*,nt,nt,nt
CCC(=O)N1CCN(c2ccc(NC(=O)c3ccco3)cc2)CC1,nt,2,95*,nt,nt,nt
COc1ccc(NC2CC(=O)N(c3cc([N+](=O)[O-])ccc3C)C2=O)cc1 (stereo not given),0,nt,nt,-5,43*,nt
CCCNC(=O)N(C)C[C@@H]1Oc2cc(C3=CCCCC3)ccc2S(=O)(=O)N([C@H](C)CO)C[C@H]1C,0,-2,-32,47*,0,0
C[C@@H]1CN([C@H](C)CO)C(=O)c2cc(-c3ccccc3F)cnc2O[C@H]1CN(C)C(=O)C1CCC1,0,1,13,1,0,1
SMILES,XiGFP reactiv,PglD inh,Statin myotox sup,DENV2 CPE rescue,FGF22 binding,E-sel inducer
Cc1cc(C(=O)O/N=C(\N)c2ccc(C(C)(C)C)cc2)no1,0,2,nt,65*,0,0
CC(CN1CCCC1)OC(=O)c1ccccc1Cl (stereo not given),0,4,0,?,0,nt
Cc1noc(C)c1NC(=O)Nc1ccc2c(c1)C(=O)N([C@@H](C)CO)C[C@@H](C)[C@@H](CN(C)S(C)(=O)=O)OCCCC[C@@H](C)O2,0,-2,nt,102*,0,0
Cc1noc(C)c1S(=O)(=O)N(C)C[C@@H]1OCCCC[C@@H](C)Oc2ccc(NS(=O)(=O)c3ccc(Cl)cc3)cc2C(=O)N([C@@H](C)CO)C[C@H]1C,-1,5,nt,36*,0,1
C[C@H](CO)N1C[C@H](C)[C@H](CN(C)Cc2ccncc2)Oc2ncc(C#Cc3ccncc3)cc2C1=O,0,nt,22,nt,nt,0
CO[C@H]1CN(C)C(=O)c2cc(NC(=O)Nc3cc(F)ccc3F)ccc2OC[C@@H](C)N(C(=O)c2ccccn2)C[C@@H]1C,0,nt,-2,nt,nt,0
CO[C@H]1CN(C)C(=O)c2cc(NS(=O)(=O)c3ccccc3F)ccc2OC[C@@H](C)NC[C@H]1C,0,0,3,-7,0,0
CC(=O)N1[C@H](CNC(=O)C2CC2)[C@H](c2ccc(-c3cccc(F)c3)cc2)[C@@H]1CO,0,0,-8,28*,0,0
CNC[C@H]1OCCCC[C@@H](C)Oc2ccc(NC(=O)C3CCCCC3)cc2C(=O)N([C@H](C)CO)C[C@H]1C,-1,3,-3,0,0,0
C[C@H](CO)N1C[C@H](C)[C@H](CN(C)C(=O)C2CCC2)Oc2cc(C#CCN(C)C)ccc2S1(=O)=O,0,4,2,4,0,0
Cc1noc(C)c1S(=O)(=O)N(C)C[C@H]1OCCCC[C@@H](C)Oc2ccc(NS(=O)(=O)c3ccc(Cl)cc3)cc2C(=O)N([C@@H](C)CO)C[C@@H]1C,-1,-2,nt,31*,0,0
Cc1cc2c(cc1C)/C(=C\C(N)=O)NC(C)(C)C2,nt,-1,142*,nt,nt,nt
Cc1noc(C)c1NC(=O)N(C)C[C@H]1Oc2c(NS(=O)(=O)c3ccccc3)cccc2C(=O)N([C@@H](C)CO)C[C@@H]1C,0,0,-2,4,0,1
O=C(c1ccc2c(c1)C(=O)N(Cc1ccco1)C2=O)N1CCOCC1,nt,2,4,-2,0,nt
COc1ccc(NC(=O)N(C)C[C@H]2Oc3ncc(C#CC(C)C)cc3C(=O)N([C@@H](C)CO)C[C@H]2C)cc1,0,0,-7,39*,1,0
